Results from different studies.
Each line is one published result; the experiments were not run side by side.
CDK1 with cyclin B1: Cyclin-dependent kinase 1, with cyclin B1 (CDK1, Homo sapiens, UniProt P06493)
CDK1: Cyclin-dependent kinase 1 (CDK1, Homo sapiens, UniProt P06493)
CDK1 with cyclin B: Cyclin-dependent kinase 1, with cyclin B (CDK1, Homo sapiens, UniProt P06493)
CDK1 with cyclin A: Cyclin-dependent kinase 1, with cyclin A (CDK1, Homo sapiens, UniProt P06493)
CDK1 with cyclin E: Cyclin-dependent kinase 1, with cyclin E (CDK1, Homo sapiens, UniProt P06493)

| Compound | target | assay | conditions | quantity | value |
| --- | --- | --- | --- | --- | --- |
| CC(C)(C)c1nc(-c2cccc(NS(=O)(=O)c3c(F)cccc3F)c2F)c(-c2ccnc(N)n2)s1 | CDK1 with cyclin B1 | enzyme activity, inhibitor, radiometric | 1 µM | remaining activity | 89% |
| CSc1nc(C)c(-c2ccnc(Nc3ccc(N4CCOCC4)cc3)c2)[nH]1 | CDK1 | enzyme activity, inhibitor | 10 µM | inhibition | 62% |
| COc1cccc2c(NCc3ccccc3)nc(-n3c(N)nc4ccccc43)nc12 | CDK1 | target engagement in cells, inhibitor, chemoproteomics | 20 mM | inhibition | -2.6% |
| COc1cc(Cl)c(C(=O)N[C@@H](CN[C@H]2CC[C@@H](N)CC2)Cc2ccc(C#N)cc2)cc1-c1ccc(CN[C@H](C)c2ccc(C)cc2)o1 | CDK1 with cyclin B | enzyme activity, inhibitor | 1 µM | remaining activity | 95% |
| O=C1NC(=O)c2c1c1c3ccccc3[nH]c1n1cncc21 | CDK1 with cyclin B | cell-free assay | 0.5 µM | remaining signal | 85.5% |
| COc1cc2ncnc(Nc3ccc(Oc4ccccc4)cc3C)c2cc1OC | CDK1 with cyclin B | enzyme activity, inhibitor | 1 µM | inhibition | 3% |
| Nc1nc(Nc2ccc(S(N)(=O)=O)cc2)nn1C(=O)c1c(F)cccc1F | CDK1 with cyclin A | cell-free assay | 0.5 µM | remaining signal | 10.3% |
| CC(C)(O)[C@H]1CC[C@H](Nc2ccc3ncc(-c4cccc(C(F)(F)F)c4)n3n2)CC1 | CDK1 with cyclin A | enzyme activity, inhibitor | 1 µM | remaining activity | 95.4% |
| CN1CC(Oc2cnc(C#N)cc2-c2ccn3nc(NC(=O)C4CC4)cc3c2)C1 | CDK1 with cyclin B | enzyme activity, inhibitor | 1 µM | inhibition | -8% |
| CC(C)(C)c1nc2c(s1)c1nc(N)ncc1c1ccc(NS(=O)(=O)c3c(F)cccc3F)c(F)c12 | Cyclin-dependent kinase 1, with cyclin E1 (CDK1, Homo sapiens, UniProt P06493) | enzyme activity, inhibitor, radiometric | 1 µM | remaining activity | 83% |
| Cc1ccc(Nc2nccc(N(C)c3ccc4c(C)n(C)nc4c3)n2)cc1S(N)(=O)=O | CDK1 with cyclin B | enzyme activity, inhibitor | 0.3 µM | inhibition | 14% |
| O=C1Nc2ccc(Cl)cc2C1=Cc1cc(Cl)c(O)c(Cl)c1 | CDK1 with cyclin B | cell-free assay | 0.5 µM | remaining signal | 96.3% |
| CCN(CC)c1ccc(C2=NNC(=O)CC2C)cc1[N+](=O)[O-] (centres unmarked) | CDK1 with cyclin B | enzyme activity, inhibitor | 10 µM | remaining activity | 111% |
| CNCc1ccc(-c2cc(-c3nc(-c4ccc(S(=O)(=O)C(C)C)cc4)cnc3N)on2)cc1 | CDK1 with cyclin B | enzyme activity, inhibitor | 0.4 µM | inhibition | 0% |
| N#CCCc1ccc2c(c1)-c1[nH]c3ccc([N+](=O)[O-])cc3c1CC(=O)N2 | CDK1 with cyclin B | cell-free assay | 0.5 µM | remaining signal | 9.89% |
| O=C(Nc1cnn(-c2csc(C(=O)NC3COC3)c2)c1)Nc1ccccc1Cl | CDK1 with cyclin E | enzyme activity, inhibitor | 5 µM | remaining activity | 94.7% |
| CC/C(=N\NC(=O)NCc1cccc(O)c1)c1ccc(O)c(C)c1O | CDK1 with cyclin B1 | enzyme activity, inhibitor | 0.1 µM | inhibition | -14.8% |
| O=C1NC(=O)c2cc(Nc3ccc(F)cc3)c(Nc3ccc(F)cc3)cc21 | CDK1 with cyclin A | cell-free assay | 0.5 µM | remaining signal | 96.1% |
| CNC(=O)c1cc(Oc2ccc(NC(=O)Nc3ccc(Cl)c(C(F)(F)F)c3)cc2)ccn1 | CDK1 with cyclin B | enzyme activity, inhibitor | 0.3 µM | inhibition | -5% |
| CC(C)n1cnc2c(Nc3cccc(Cl)c3)nc(NCCO)nc21 | CDK1 with cyclin B | cell-free assay | 0.5 µM | remaining signal | 46.6% |
| Cc1sc(C(=O)NC2COC2)cc1-n1cc(NC(=O)Nc2c(F)cccc2Cl)cn1 | CDK1 with cyclin A | enzyme activity, inhibitor | 10 µM | remaining activity | 105% |
| CCOc1cc(-c2nncn2C)ccc1Nc1ncc2cc(C)nc(NCC(C)(C)C)c2n1 | CDK1 with cyclin B | enzyme activity, inhibitor, FRET | 1 µM | inhibition | 30% |
| CC(C)[C@H](CO)Nc1nc(Nc2cccc(Cl)c2)c2ncn(C(C)C)c2n1 | CDK1 with cyclin A | cell-free assay | 0.5 µM | remaining signal | 31.7% |
| CCCCNc1ncc2c(-c3ccc(F)cc3)nn(C[C@H]3CC[C@H](N)CC3)c2n1 | CDK1 | target engagement in cells, inhibitor, chemoproteomics | 20 mM | inhibition | 4.2% |
| Cc1ccc(C(=O)NCc2ccsc2)cc1C#Cc1cn(C(C)C)c2ncnc(N)c12 | CDK1 with cyclin B | enzyme activity, inhibitor | 1 µM | activity vs control | 100% |
| O=C(Nc1cnn(-c2csc(C(=O)NC3COC3)c2)c1)Nc1c(F)cccc1Cl | CDK1 with cyclin E | enzyme activity, inhibitor | 5 µM | remaining activity | 98.4% |
| O=Nc1c(-c2c(O)[nH]c3ccccc23)[nH]c2ccccc12 | CDK1 with cyclin B | cell-free assay | 0.5 µM | remaining signal | 68.7% |
| CCN(CC)CCNC(=O)c1c(C)[nH]c(/C=C2\C(=O)Nc3ccc(F)cc32)c1C | CDK1 with cyclin B | enzyme activity, inhibitor | 0.3 µM | inhibition | 2% |
| CCCS(=O)(=O)Nc1ccc(F)c(C(=O)c2c[nH]c3ncc(-c4ccc(Cl)cc4)cc23)c1F | CDK1 with cyclin B | enzyme activity, inhibitor | 1 µM | inhibition | < 10% |
